Measurements as given in ChEMBL document CHEMBL1127783, “Sugar-linked dithiocarbamates as modulators of metabolic and genotoxic properties of N-nitroso compounds” (J Med Chem, 1994).
“And” between values parts separate entries of the source, which are not always exact repeats. Equal entries are not always repeated.

Experiments:
Rattus norvegicus [1] = assay: Tested for total body clearance (CL) after intravenous bolus administration of 100 mg/kg in rat 1; assay type: ADME, organism-based; design: dose 100 mg/kg, route intravenous; conditions: in vivo
How it was run: (§1)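 Rats (two per compound) were catheterised in the jugular vein under chloral hydrate. A 100 mg/kg iv bolus was given through the catheter, followed by a saline rinse. Serial blood samples (250–300 μL) were collected into heparinized tubes and centrifuged for plasma. Each rat's plasma concentration–time data were fitted by nonlinear regression to a compartment model to derive AUC, MRT, CL, Vss and phase half-lives. Body weight was recorded for each rat.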

Rattus norvegicus [2] = assay: Tested for cumulative urinary excretion following intravenous bolus dose of 100 mg/kg in rat at 8-24 h was recovered; assay type: functional, Urine
How it was run: (§2)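 Rats (five per group) were given a single 100 mg/kg dose ip or as an iv bolus. Each was housed alone in a metabolism cage, and urine was collected over 0–8 h and 8–24 h. Parent compound and the monosaccharide-linked metabolite in urine were quantified and reported as cumulative % of dose, mean ± SD.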

Rattus norvegicus [3] = species: Rattus norvegicus; assay: Tested in vitro for N-nitrosodimethylamine (NDMA) demethylase activity at 2 mM for 0 mM concentration of formaldehyde; assay type: functional
How it was run: (§3)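 Liver microsomal fraction from untreated male Sprague–Dawley rats with NADPH-generating system. NDMA substrate 0.1–1 mM; test compound 2–20 mM or DDTC 2 mM added. Formaldehyde and acetaldehyde formed measured as (2,4-dinitrophenyl)hydrazones. Mean ± SD of three separate experiments.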

Rattus norvegicus [4] = assay: Tested for body weight after intravenous bolus administration of 100 mg/kg in rat 1; assay type: ADME, organism-based; design: dose 100 mg/kg, route intravenous; conditions: in vivo; how it was run: as §1
Rattus norvegicus [5] = species: Rattus norvegicus; assay: Tested in vitro for N-nitrosodimethylamine (NDMA) demethylase activity at 2 mM for 5 mM concentration of acetaldehyde; assay type: functional; how it was run: as §3
Rattus norvegicus [6] = assay: Tested for cumulative urinary excretion following intraperitoneal dose of 100 mg/kg in rat at 0-8 hr was recovered; assay type: functional, Urine; how it was run: as §2
Rattus norvegicus [7] = species: Rattus norvegicus; assay: Tested in vitro for N-nitrosodimethylamine (NDMA) demethylase activity at 1 mM for 2 mM concentration of acetaldehyde; assay type: functional; how it was run: as §3
Rattus norvegicus [8] = assay: Tested for half life beta after intravenous bolus administration of 100 mg/kg in rat 1; assay type: ADME, organism-based; design: dose 100 mg/kg, route intravenous; conditions: in vivo; how it was run: as §1
Rattus norvegicus [9] = species: Rattus norvegicus; assay: Tested in vitro for N-nitrosodimethylamine (NDMA) demethylase activity at 0.1 mM for 2 mM concentration of formaldehyde; assay type: functional; how it was run: as §3
Rattus norvegicus [10] = assay: Tested ex vivo for analysis of DNA single-strand breaks in primary rat hepatocyte by oral treatment of NaCl during first gavage; assay type: functional
How it was run: (§4)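 Fasted rats given a first gavage of 0.5 mmol/kg test agent or saline, then NDEA (1.4 mg/kg) or saline by a second gavage 2 h later, both in 10 mL NaCl/kg. At 1 h after the second gavage, hepatocytes were isolated by two-step in situ perfusion under metophane anaesthesia. Alkaline filter elution: 1.5 × 10⁶ cells/filter, lysis at pH 10 with SDS/proteinase K, ten elution fractions, DNA measured by Hoechst 33258 fluorescence. Readout is control minus treated % DNA retained on filter; n = 6.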

[11] = Tested for the half life period in alpha glucosidase at pH of 7.4; 9-18 days; assay type: ADME; conditions: pH 7.4
Rattus norvegicus [12] = species: Rattus norvegicus; assay: Tested in vitro for N-nitrosodimethylamine (NDMA) demethylase activity at 2 mM for 20 mM concentration of formaldehyde; assay type: functional; how it was run: as §3
[13] = Tested for half -life alpha after intravenous bolus administration of 100 mg/kg in rat 1; assay type: ADME, organism-based; design: dose 100 mg/kg, route intravenous; conditions: in vivo, read-out: T1/2 alpha; how it was run: as §1
Rattus norvegicus [14] = assay: Tested for total body clearance (CL) after intravenous bolus administration of 100 mg/kg in rat 2; assay type: ADME, organism-based; design: dose 100 mg/kg, route intravenous; conditions: in vivo; how it was run: as §1
Rattus norvegicus [15] = assay: Tested for area under the curve (AUC) after intravenous bolus administration of 100 mg/kg in rat 1; assay type: ADME, organism-based; design: dose 100 mg/kg, route intravenous; conditions: in vivo; how it was run: as §1
[16] = Tested for half life beta after intravenous bolus administration of 100 mg/kg in rat 2; assay type: ADME, organism-based; design: dose 100 mg/kg, route intravenous; conditions: in vivo, read-out: T1/2 beta; how it was run: as §1
Rattus norvegicus [17] = assay: Tested for steady state volume of distribution (Vss) after intravenous bolus administration of 100 mg/kg in rat 1; assay type: ADME, organism-based; design: dose 100 mg/kg, route intravenous; conditions: in vivo; how it was run: as §1
Rattus norvegicus [18] = assay: Tested for cumulative urinary excretion following intraperitoneal dose of 100 mg/kg in rat at 8-24 hr was recovered; assay type: functional, Urine; how it was run: as §2
Rattus norvegicus [19] = assay: Tested for mean residence time (MRT) after intravenous bolus administration of 100 mg/kg in rat 2; assay type: ADME, organism-based; design: dose 100 mg/kg, route intravenous; conditions: in vivo; how it was run: as §1
Rattus norvegicus [20] = assay: Tested for steady state volume of distribution (Vss) after intravenous bolus administration of 100 mg/kg in rat 2; assay type: ADME, organism-based; design: dose 100 mg/kg, route intravenous; conditions: in vivo; how it was run: as §1
Rattus norvegicus [21] = assay: Tested for cumulative urinary excretion following intravenous bolus dose of 100 mg/kg in rat at 0-8 hr was recovered; assay type: functional, Urine; how it was run: as §2
Rattus norvegicus [22] = assay: Tested ex vivo for analysis of DNA single-strand breaks in primary rat hepatocyte by oral treatment of NDEA during second gavage, 2 hr after first gavage.; assay type: functional; how it was run: as §4
Rattus norvegicus [23] = assay: Tested for mean residence time (MRT) after intravenous bolus administration of 100 mg/kg in rat 1; assay type: ADME, organism-based; design: dose 100 mg/kg, route intravenous; conditions: in vivo; how it was run: as §1
[24] = Tested for half life gamma after intravenous bolus administration of 100 mg/kg in rat 2; assay type: ADME, organism-based; design: dose 100 mg/kg, route intravenous; conditions: in vivo, read-out: T1/2 gamma; how it was run: as §1
Rattus norvegicus [25] = species: Rattus norvegicus; assay: Tested in vitro for N-nitrosodimethylamine (NDMA) demethylase activity at 0.5 mM for 2 mM concentration of acetaldehyde; assay type: functional; how it was run: as §3
Rattus norvegicus [26] = assay: Tested for cumulative urinary excretion following intraperitoneal dose of 100 mg/kg in rat at 0-8 h; assay type: functional, Urine; how it was run: as §2
[27] = Tested for the half life period in phosphate buffer at pH of 7.4; Stable; assay type: ADME; conditions: pH 7.4
Rattus norvegicus [28] = assay: Tested ex vivo for analysis of DNA single-strand breaks in primary rat hepatocyte by oral treatment of NaCl during second gavage, 2 hr after first gavage.; assay type: functional; how it was run: as §4
Rattus norvegicus [29] = species: Rattus norvegicus; assay: Tested in vitro for N-nitrosodimethylamine (NDMA) demethylase activity at 0.1 mM for 2 mM concentration of acetaldehyde; assay type: functional; how it was run: as §3
[30] = Tested for the half life period in beta glucosidase at pH of 7.4; 6-12 days; assay type: ADME; conditions: pH 7.4
Rattus norvegicus [31] = assay: Tested for cumulative urinary excretion following intravenous bolus dose of 100 mg/kg in rat at 8-24 h; assay type: functional, Urine; how it was run: as §2
Rattus norvegicus [32] = species: Rattus norvegicus; assay: Tested in vitro for N-nitrosodimethylamine (NDMA) demethylase activity at 0.1 mM for 0 mM concentration of acetaldehyde; assay type: functional; how it was run: as §3
Rattus norvegicus [33] = species: Rattus norvegicus; assay: Tested in vitro for N-nitrosodimethylamine (NDMA) demethylase activity at 2 mM for 0 mM concentration of acetaldehyde; assay type: functional; how it was run: as §3
Rattus norvegicus [34] = assay: Tested ex vivo for analysis of DNA single-strand breaks in primary rat hepatocyte by oral treatment of NDEA during first gavage; assay type: functional
Rattus norvegicus [35] = assay: Tested for body weight after intravenous bolus administration of 100 mg/kg in rat 2; assay type: ADME, organism-based; design: dose 100 mg/kg, route intravenous; conditions: in vivo; how it was run: as §1
Rattus norvegicus [36] = species: Rattus norvegicus; assay: Tested in vitro for N-nitrosodimethylamine (NDMA) demethylase activity at 2 mM for 2 mM concentration of formaldehyde; assay type: functional; how it was run: as §3
Rattus norvegicus [37] = species: Rattus norvegicus; assay: Tested in vitro for N-nitrosodimethylamine (NDMA) demethylase activity at 2 mM for 5 mM concentration of formaldehyde; assay type: functional; how it was run: as §3
Rattus norvegicus [38] = assay: Tested for cumulative urinary excretion following intraperitoneal dose of 100 mg/kg in rat at 8-24 h; assay type: functional, Urine; how it was run: as §2
[39] = Tested for half -life alpha after intravenous bolus administration of 100 mg/kg in rat 2; assay type: ADME, organism-based; design: dose 100 mg/kg, route intravenous; conditions: in vivo, read-out: T1/2 alpha; how it was run: as §1
Rattus norvegicus [40] = species: Rattus norvegicus; assay: Tested in vitro for N-nitrosodimethylamine (NDMA) demethylase activity at 0.5 mM for 2 mM concentration of formaldehyde; assay type: functional; how it was run: as §3
Rattus norvegicus [41] = assay: Tested for cumulative urinary excretion following intravenous bolus dose of 100 mg/kg in rat at 0-8 h; assay type: functional, Urine; how it was run: as §2
Rattus norvegicus [42] = species: Rattus norvegicus; assay: Tested in vitro for N-nitrosodimethylamine (NDMA) demethylase activity at 1 mM for 2 mM concentration of formaldehyde; assay type: functional; how it was run: as §3
[43] = Tested for half life gamma after intravenous bolus administration of 100 mg/kg in rat 1; assay type: ADME, organism-based; design: dose 100 mg/kg, route intravenous; conditions: in vivo, read-out: T1/2 gamma; how it was run: as §1
Rattus norvegicus [44] = species: Rattus norvegicus; assay: Tested in vitro for N-nitrosodimethylamine (NDMA) demethylase activity at 2 mM for 2 mM concentration of acetaldehyde; assay type: functional; how it was run: as §3
Rattus norvegicus [45] = species: Rattus norvegicus; assay: Tested in vitro for N-nitrosodimethylamine (NDMA) demethylase activity at 0.1 mM for 0 mM concentration of formaldehyde; assay type: functional; how it was run: as §3
Rattus norvegicus [46] = assay: Tested for area under the curve (AUC) after intravenous bolus administration of 100 mg/kg in rat 2; assay type: ADME, organism-based; design: dose 100 mg/kg, route intravenous; conditions: in vivo; how it was run: as §1

Clearance (Rattus norvegicus [1]): 25.5 mL/min/kg | T1/2 beta (Rattus norvegicus [8]): 19.3 min | half-life [11]: 216 h | half-life [13]: 3.7 min | Clearance (Rattus norvegicus [14]): 42.1 mL/min/kg | AUC (Rattus norvegicus [15]): 17.6 uM min l-1 | half-life [16]: 23.6 min | Vss (Rattus norvegicus [17]): 0.1526 L/kg | MRT (Rattus norvegicus [19]): 43.8 min | Vss (Rattus norvegicus [20]): 0.1848 L/kg | MRT (Rattus norvegicus [23]): 59.8 min | half-life [24]: 129 min | T1/2 [27]: Stable | half-life [30]: 144 h | half-life [39]: 5.2 min | half-life [43]: 88.8 min | AUC (Rattus norvegicus [46]): 11.4 uM min l-1
Compound: CCN(CC)C(=S)SC1OC(CO)C(O)C(O)C1O (stereo not given)
Excretion (Rattus norvegicus [2]): 1.2 % of dose | Formaldehyde (Rattus norvegicus [3]): 15 nM (mg of protein)-1 | Body weight (Rattus norvegicus [4]): 140 g | Acetaldehyde (Rattus norvegicus [5]): 25.9 nM (mg of protein)-1 | Excretion (Rattus norvegicus [6]): 21 % of dose | Acetaldehyde (Rattus norvegicus [7]): 4.3 nM (mg of protein)-1 | Formaldehyde (Rattus norvegicus [9]): 1.2 nM (mg of protein)-1 | DNA on filter (Rattus norvegicus [10]): 60 | Viability (Rattus norvegicus [10]): 82% | Formaldehyde (Rattus norvegicus [12]): 1.5 nM (mg of protein)-1 | Excretion (Rattus norvegicus [18]): 1 % of dose | Excretion (Rattus norvegicus [21]): 13.1 % of dose | DNA on filter (Rattus norvegicus [22]): 77 | Viability (Rattus norvegicus [22]): 106% | Acetaldehyde (Rattus norvegicus [25]): 8.5 nM (mg of protein)-1 | Excretion (Rattus norvegicus [26]): 31.2 % of dose | DNA on filter (Rattus norvegicus [28]): 58 | Viability (Rattus norvegicus [28]): 100% | Acetaldehyde (Rattus norvegicus [29]): 10.9 nM (mg of protein)-1 | Excretion (Rattus norvegicus [31]): 1.5 % of dose | Acetaldehyde (Rattus norvegicus [32]): 0 nM (mg of protein)-1 | Acetaldehyde (Rattus norvegicus [33]): 0 nM (mg of protein)-1 | DNA on filter (Rattus norvegicus [34]): 74 | Viability (Rattus norvegicus [34]): 92% | Body weight (Rattus norvegicus [35]): 150 g | Formaldehyde (Rattus norvegicus [36]): 14.7 nM (mg of protein)-1 | Formaldehyde (Rattus norvegicus [37]): 11.9 nM (mg of protein)-1 | Excretion (Rattus norvegicus [38]): 2.2 % of dose | Formaldehyde (Rattus norvegicus [40]): 9 nM (mg of protein)-1 | Excretion (Rattus norvegicus [41]): 34.5 % of dose | Formaldehyde (Rattus norvegicus [42]): 6.2 nM (mg of protein)-1 | Acetaldehyde (Rattus norvegicus [44]): 13.8 nM (mg of protein)-1 and 31.5 nM (mg of protein)-1 | Formaldehyde (Rattus norvegicus [45]): 4.6 nM (mg of protein)-1
